Test results from publication PMC3132447 (Diabetes, Obesity & Metabolism, 2011).
Marks after values point to notes of the source that are not given here.

Experiments:
[1] = system: obese subjects with type 2 diabetes; test: Postprandial plasma glucose after a standardized test meal; type: in vivo, human; settings: n = 30; for Time to 10% of total glucose AUC / Time to 20% of total glucose AUC / Time to ΔGLUmax: 0.2 U/kg s.c. before standardized meal, obese T2DM, median
How it was run: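 Same crossover, fasting, 0.2 U/kg s.c. premeal dosing and standardized 692-kcal meal. Plasma glucose was sampled at −20, −10 and 0 min, every 10 min to 2 h, then every 15 min to 6 h. AUCs used the linear trapezoidal rule; incremental AUCs and GLUmax used ANOVA (subject, treatment, sequence, period). Ratio 90% CIs used Fieller's theorem on untransformed data; times used Wilcoxon with Hodges–Lehmann 90% CI.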

[2] = Serum insulin analogue concentrations after subcutaneous bolus; type: in vivo, human; settings: n = 30; for Time to fraction of total insulin AUC (10%) / Time to fraction of total insulin AUC (20%) / Tmax (time to peak insulin concentration) / Insulin AUC0–1 h/AUC0–6 h, geometric mean / Insulin AUC0–2 h/AUC0–6 h, arithmetic mean (value in brackets) / Insulin AUC0–2 h/AUC0–6 h, geometric mean / Insulin AUC0–4 h/AUC0–6 h, arithmetic mean (value in brackets) / Insulin AUC0–4 h/AUC0–6 h, geometric mean: 0.2 U/kg s.c. before standardized meal, obese T2DM; for Time to fraction of total insulin AUC (10%) / Time to fraction of total insulin AUC (20%) / Tmax (time to peak insulin concentration): median; for Insulin AUC0–1 h/AUC0–6 h, geometric mean / Insulin AUC0–2 h/AUC0–6 h, arithmetic mean (value in brackets) / Insulin AUC0–2 h/AUC0–6 h, geometric mean / Insulin AUC0–4 h/AUC0–6 h, arithmetic mean (value in brackets) / Insulin AUC0–4 h/AUC0–6 h, geometric mean: serum analogue
How it was run: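 Same crossover and 0.2 U/kg s.c. premeal dosing in obese T2DM (n = 30). Serum test insulin analogue was measured by an analogue-specific kit at a central laboratory over 6 h. Non-compartmental analysis gave Cmax, Tmax and linear-trapezoidal AUC fractions. Ratios with 90% CI used ANOVA on ln-transformed data; times used Hodges–Lehmann 90% CI for median differences.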

NEFA = test: Non-esterified fatty acid; type: in vivo, human; settings: for Mean NEFA concentration after subsequent increase / Time of lowest mean NEFA concentration: 0.2 U/kg s.c. before standardized meal; for Mean NEFA concentration after subsequent increase: after the nadir, within 6-h period; for Time of lowest mean NEFA concentration / Mean NEFA concentration at start (before decrease): obese T2DM; for Mean NEFA concentration at start (before decrease): baseline
How it was run: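 Obese T2DM adults (n = 30) fasted 12 h with oral agents withheld. In a randomized two-way crossover with a 7-day washout, they received 0.2 U/kg s.c. of test insulin analogue within 2 min before a 692-kcal meal (54% carbohydrate, 17% protein, 28% lipid) eaten within 30 min. Plasma NEFA was sampled from −20 min to 6 h by validated kit; mean profiles.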

[3] = system: obese subjects with type 2 diabetes; test: Hypoglycaemia and adverse events; type: in vivo, human; settings: for Severe hypoglycaemia / Subjects with hypoglycaemia with blood glucose below 56 mg/dl / Subjects with an episode of hypoglycaemia 3–6 h after insulin administration: 0.2 U/kg s.c.; for Subjects with an episode of hypoglycaemia 3–6 h after insulin administration: blood glucose <70 mg/dl
[4] = subcutaneously injected; cited from earlier work
[5] = point estimate (90% CI), Fieller's Theorem, untransformed data
[6] = point estimate (90% CI), Hodges and Lehmann method
[7] = point estimate (90% CI), ln-transformed data

Substance	Time to 10% of total glucose AUC [1]	Time to 20% of total glucose AUC [1]	Time to ΔGLUmax [1]	Time to fraction of total insulin AUC (10%) [2]	Time to fraction of total insulin AUC (20%) [2]	Tmax (time to peak insulin concentration) [2]	Insulin AUC0–1 h/AUC0–6 h, geometric mean [2] [%]	Insulin AUC0–2 h/AUC0–6 h, arithmetic mean (value in brackets) [2] [%]	Insulin AUC0–2 h/AUC0–6 h, geometric mean [2] [%]	Insulin AUC0–4 h/AUC0–6 h, arithmetic mean (value in brackets) [2] [%]	Insulin AUC0–4 h/AUC0–6 h, geometric mean [2] [%]	Mean NEFA concentration after subsequent increase (NEFA) [mmol/L]	Time of lowest mean NEFA concentration (NEFA) [min]	Mean NEFA concentration at start (before decrease) (NEFA) [mmol/L]	Severe hypoglycaemia [3]	Subjects with hypoglycaemia with blood glucose below 56 mg/dl [3]	Subjects with an episode of hypoglycaemia 3–6 h after insulin administration [3] [subjects]	also measured
insulin glulisine	40.0 ^† min	67.5 ^† min	60.0 ^† min	60.0 ^† min	90.0 ^† min	120.0 ^† min	14	3.6	36	4.3	78	0.32	180	0.50	no cases of severe hypoglycaemia requiring intervention	Five	10	GLUmax, mean ratio glulisine/aspart [1, 5]: 94% (90–99); Glucose AUC0–1 h, mean ratio glulisine/aspart [1, 5]: 94% (90–99); Glucose AUC0–1 h/AUC0–6 h, mean ratio glulisine/aspart [1, 5]: 95% (92–99); Glucose AUC0–2 h/AUC0–6 h, mean ratio glulisine/aspart [1, 5]: 96% (94–99); Glucose AUC0–4 h/AUC0–6 h, mean ratio glulisine/aspart [1, 5]: 99% (97–100); Glucose AUC0–6 h, mean ratio glulisine/aspart [1, 5]: 98% (95–104); ΔGLUmax, mean ratio glulisine/aspart [1, 5]: 81% (70–100); Time to 10% of total glucose AUC, median difference glulisine vs aspart [1, 6]: -2 min; Time to 20% of total glucose AUC, median difference glulisine vs aspart [1, 6]: 0 (−4 to 3) min; Time to ΔGLUmax, median difference glulisine vs aspart [1, 6]: -5 min; GLUmax, mean difference glulisine vs aspart ([1]; point estimate (90% CI), analysis of variance, untransformed data): -11 mg/dL; Tmax, median difference glulisine vs aspart [2, 6]: 17 min; Insulin AUC0–1 h/AUC0–6 h, mean ratio glulisine/aspart [2, 7]: 127% (106–152); Insulin AUC0–2 h/AUC0–6 h, mean ratio glulisine/aspart [2, 7]: 103% (95–110); Insulin AUC0–4 h/AUC0–6 h, mean ratio glulisine/aspart [2, 7]: 101% (99–103)
regular human insulin [RHI]																		Duration of action [4]: > 8 h; Time of peak effect after dosing [4]: 3 h
insulin aspart	40.0 ^† min	65.0 ^† min	59.5 ^† min	60.5 ^† min	91.0 ^† min	93.0 ^† min	11	3.6	35	4.3	77	0.31	120	0.51	no cases of severe hypoglycaemia requiring intervention	eight	15	Time of the remaining hypoglycaemia episodes after administration ([3]; episodes outside 3–6 h, one value per episode): 60 min
